Experiment [1] deals with Plasmodium falciparum. In words: In vitro antimalarial activity against Plasmodium falciparum Indochina W2. Format: functional, organism-based. In a few lines: (§1)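 Compound dissolved in DMSO and 70% ethanol, then diluted in RPMI 1640 with 10% human plasma and tested over (1.56-100) × 10^-9 M. Parasites at 0.5% parasitemia, 1% hematocrit, incubated 24 h with compound before [3H]hypoxanthine was added, then a further 18 h. Read-out is [3H]hypoxanthine uptake. IC50 obtained by nonlinear regression of concentration-response data.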

The test system of experiment [2] is Plasmodium falciparum. The experiment in a line: In vitro antimalarial activity against Plasmodium falciparum D6 Sierra Leone. Type of experiment: functional, organism-based. In a few lines:
as §1

The test system of experiment [3] is Plasmodium berghei. In words: Antimalarial activity for Plasmodium berghei infected mice (Mus musculus) (n=5) at 20 mg/kg/day. Type of experiment: functional.
In experiment [4] the test system is Plasmodium berghei. The experiment in a line: Antimalarial activity for Plasmodium berghei infected mice (Mus musculus) (n=5) at 320 mg/kg/day. Type of experiment: functional.
For experiment [5], the system named is Plasmodium berghei. The experiment in a line: Antimalarial activity for Plasmodium berghei infected mice (Mus musculus) (n=5) at 80 mg/kg/day. Type of experiment: functional.

We go through six compounds from ChEMBL document CHEMBL1125460, “Antimalarial activity of new dihydroartemisinin derivatives. 5. Sugar analogues” (J Med Chem, 1992).

Values after ≈ are worked out from the molar mass of the structure shown.

For `C[C@H]1[C@@H](O[C@@H]2O[C@H](CO)[C@@H](O[C@@H]3O[C@H](CO)[C@@H](O)[C@H](O)[C@H]3O)[C@H](O)[C@H]2O)O[C@@H]2O[C@@]3(C)CC[C@H]4[C@H](C)CC[C@@H]1[C@@]24OO3`, the figures for the concentration for half-maximal inhibition (IC50) in the experiment on Plasmodium falciparum [1] and in the experiment on Plasmodium falciparum [2] were 0.171 µg/mL (≈ 0.281 µM) and 0.71 µg/mL (≈ 1.17 µM), respectively.

Take `C[C@H]1[C@@H](O[C@@H]2O[C@H](CO)[C@@H](O)[C@H](O)[C@H]2O)O[C@@H]2O[C@@]3(C)CC[C@H]4[C@H](C)CC[C@@H]1[C@@]24OO3`: the IC50 (in general, the midpoint of a concentration-inhibition curve) in the experiment with Plasmodium falciparum [1] was determined as 0.0341 µg/mL (≈ 0.0763 µM); in the experiment with Plasmodium falciparum [2], 0.121 µg/mL (≈ 0.272 µM).

Consider `C[C@H]1[C@@H](O[C@@H]2O[C@H](CO)[C@H](O)[C@H](O)[C@H]2O)O[C@@H]2O[C@@]3(C)CC[C@H]4[C@H](C)CC[C@@H]1[C@@]24OO3`, for which the IC50 with Plasmodium falciparum [1] was found to be 0.0356 µg/mL (≈ 0.0797 µM); in the experiment with Plasmodium falciparum [2] it was 0.0131 µg/mL (≈ 0.0294 µM).

On to `CC(=O)O[C@@H]1[C@@H](OC(C)=O)[C@@H](C)O[C@H](COC(=O)CO[C@H]2O[C@@H]3O[C@@]4(C)CC[C@H]5[C@H](C)CC[C@@H]([C@H]2C)[C@@]35OO4)[C@H]1OC(C)=O`, for which the “No. of mice cured” value stood at 0 in the experiment with Plasmodium berghei [3], 5 in the experiment with Plasmodium berghei [4] and 0 in the experiment on Plasmodium berghei [5]. Further, the IC50 with Plasmodium falciparum [1] amounted to 0.00019 µg/mL (≈ 0.000302 µM); with Plasmodium falciparum [2], 0.00248 µg/mL (≈ 0.00394 µM).

Regarding `C[C@H]1[C@@H](O[Si](C)(C)C)O[C@@H]2O[C@@]3(C)CC[C@H]4[C@H](C)CC[C@@H]1[C@@]24OO3`, the “No. of mice cured” value in the experiment with Plasmodium berghei [3] is listed as 1; in the experiment with Plasmodium berghei [4], 4; in the experiment on Plasmodium berghei [5], 5. The IC50 in the experiment with Plasmodium falciparum [1] worked out at 0.00042 µg/mL (≈ 0.00118 µM); in the experiment with Plasmodium falciparum [2], 0.00111 µg/mL (≈ 0.00311 µM).

`C[C@@H]1CC[C@H]2[C@@H](C)C(=O)O[C@@H]3O[C@@]4(C)CC[C@@H]1[C@]32OO4` [ARTEMISININ]: half-maximal inhibition in the experiment on Plasmodium falciparum [1] (IC50) was put at 0.00068 µg/mL (≈ 0.00241 µM).
